ChEMBL document CHEMBL2417469, “Synthesis of novel analogs of 2-pyrazoline obtained from [(7-chloroquinolin-4-yl)amino]chalcones and hydrazine as potential antitumor and antimalarial agents” (Eur J Med Chem, 2013)
≈ marks a conversion by molar mass, not a printed value.

What was measured:
Plasmodium falciparum [1] = assay: Antimalarial activity against Plasmodium falciparum NF54 infected in human serum at 20 ug/ml after 48 hrs by fluorometric method; type: functional
Summary of the method: (§1)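 Asynchronous P. falciparum NF54 at 1.5–2% parasitemia, 5% hematocrit in RPMI with 10% human serum, exposed 48 h at 37 °C under 90% N2/5% CO2/5% O2 at the stated concentration; parasite DNA stained with ethidium bromide after proteinase K lysis; viability % = (Flu treated − medium)/(Flu untreated − medium) ×100; triplicate.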

[2] = Toxicity in RBC (unknown origin) assessed as hemolysis after 48 hrs at 20 to 80 ug/ml by spectrophotometry; type: cell-based, Erythrocyte; settings: red blood cells (RBC); read-out: Activity
Summary of the method: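 Red blood cells at 5% hematocrit in RPMI 1640 exposed to 20, 40 and 80 µg/mL for 48 h at 37 °C; free hemoglobin read spectrophotometrically at 542 nm.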

Plasmodium falciparum [3] = assay: Antimalarial activity against Plasmodium falciparum NF54 infected in human serum after 48 hrs by fluorometric method; type: functional, organism-based
Summary of the method: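 Asynchronous P. falciparum NF54 cultures at 1.5–2% parasitemia, 5% hematocrit in RPMI with 10% human serum; equal volumes of parasite suspension and compound dilutions (from 100 µg/mL stock) incubated 48 h, 37 °C, 90% N2/5% CO2/5% O2. DNA extracted with proteinase K lysis, stained with ethidium bromide; fluorescence-based viability vs compound-free control. IC50 by Probit; triplicate.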

Plasmodium falciparum [4] = assay: Antimalarial activity against Plasmodium falciparum NF54 infected in human serum at 22.2 ug/ml after 48 hrs by fluorometric method; type: functional; summary of the method: as §1

SMILES	inhibition at 20 µg/mL (Plasmodium falciparum [1])	hemolysis at 48 h [2]	IC50 (Plasmodium falciparum [3])	inhibition at 22.2 µg/mL (Plasmodium falciparum [4])
Cc1ccc(C2CC(c3cccc(Nc4ccnc5cc(Cl)ccc45)c3)=NN2C=O)cc1 (stereo unspecified)	0%			
CC(=O)N1N=C(c2ccc(Nc3ccnc4cc(Cl)ccc34)cc2)CC1c1ccccc1 (stereo unspecified)	33%	2.8%	38 mg/L (≈ 86.2 µM)	
COc1ccc(C2CC(c3ccc(Nc4ccnc5cc(Cl)ccc45)cc3)=NN2C(C)=O)cc1 (stereo unspecified)	38.3%	3.1%	> 100 mg/L	
COc1cc(C2CC(c3ccc(Nc4ccnc5cc(Cl)ccc45)cc3)=NN2C(C)=O)cc(OC)c1OC (stereo unspecified)	0%			
CC(=O)N1N=C(c2ccc(Nc3ccnc4cc(Cl)ccc34)cc2)CC1c1ccc(C)cc1 (stereo unspecified)	10.6%			
O=CN1N=C(c2ccc(Nc3ccnc4cc(Cl)ccc34)cc2)CC1c1ccc(Br)cc1 (stereo unspecified)	50.8%	3.2%	14.1 mg/L (≈ 27.9 µM)	
O=CN1N=C(c2cccc(Nc3ccnc4cc(Cl)ccc34)c2)CC1c1ccc(Br)cc1 (stereo unspecified)	12.5%			
CC(=O)N1N=C(c2ccc(Nc3ccnc4cc(Cl)ccc34)cc2)CC1c1ccc(Br)cc1 (stereo unspecified)	6.8%			
CCN(CC)CCCC(C)Nc1ccnc2cc(Cl)ccc12 (stereo unspecified) [CHLOROQUINE PHOSPHATE]		17.2%		68.4%
